Active and inactive are the calls of the source. The rule behind the calls is not given here.

For assay [1], the system named is Mus musculus. Kind of assay: Antihyperuricemic activity in fasted Kun Ming mouse assessed as inhibition of potassium oxonate-induced uric acid level in serum at 10 mg/kg qd administered 1 hr post potassium oxonate-challenge for 7 days via oral gavage measured 1 hr post last dose by phosphotungstic acid method relative to vehicle-treated control. The format is functional.

The test system of assay [2] is Mus musculus. Kind of assay: Uricosuric activity in potassium oxonate-induced Kun Ming mouse model of hyperuricemia assessed as increase in uric acid excretion in urine at 10 mg/kg qd administered 1 hr post potassium oxonate-challenge for 7 days via oral gavage measured up to 24 hrs post last dose by phosphotungstic acid method relative to vehicle-treated control. The format is functional.

In assay [3] the target is T1, Solute carrier family 22 member 12 (Homo sapiens, UniProt Q96S37).
T1 sequence (Q96S37 whole entry): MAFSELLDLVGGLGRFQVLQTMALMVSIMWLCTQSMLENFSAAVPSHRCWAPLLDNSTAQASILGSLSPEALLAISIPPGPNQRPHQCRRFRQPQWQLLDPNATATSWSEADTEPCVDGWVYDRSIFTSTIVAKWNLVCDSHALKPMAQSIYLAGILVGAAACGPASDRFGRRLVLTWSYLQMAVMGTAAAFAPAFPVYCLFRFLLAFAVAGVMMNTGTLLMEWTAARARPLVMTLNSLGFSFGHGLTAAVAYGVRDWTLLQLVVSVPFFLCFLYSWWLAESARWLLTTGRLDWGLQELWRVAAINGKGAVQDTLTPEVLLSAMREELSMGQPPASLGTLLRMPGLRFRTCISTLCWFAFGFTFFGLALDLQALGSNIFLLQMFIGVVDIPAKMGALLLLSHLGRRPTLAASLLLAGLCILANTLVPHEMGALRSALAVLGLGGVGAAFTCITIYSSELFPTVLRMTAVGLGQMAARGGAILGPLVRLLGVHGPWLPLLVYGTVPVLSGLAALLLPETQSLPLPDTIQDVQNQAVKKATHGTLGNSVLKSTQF
Kind of assay: Inhibition of URAT1 (unknown origin) expressed in HEK293 cells assessed as inhibition of [14C]-uric acid uptake at 100 uM preincubated for 30 mins followed by [14C]-uric acid addition by liquid scintillation counting analysis relative to control. The format is cell-based.

The test system of assay [4] is Mus musculus. Kind of assay: Antihyperuricemic activity in potassium oxonate-induced Kun Ming mouse model of hyperuricemia assessed as reduction in uric acid level in serum at 10 mg/kg, po qd administered via oral gavage 1 hr post potassium oxonate-challenge for 7 consecutive days by phosphotungstic acid method. The format is functional, organism-based. Summed up: (§1)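 Male Kun-Ming mice, 18–22 g, acclimatised one week, food withdrawn 1 h before dosing. Once-daily oral gavage of oxonate 250 mg/kg or 0.5% CMC-Na at 8:00, then test agent in 0.5% CMC-Na at 9:00, for seven days. 24 h urine collected from day six in metabolic cages. Serum taken 1 h after final dose, liver tissue removed. Uric acid measured by phosphotungstic acid method. n = 8.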

Assay [5] has as its system Mus musculus. Kind of assay: Antihyperuricemic activity in potassium oxonate-induced Kun Ming mouse model of hyperuricemia assessed as uricosuric activity by measuring increase in urinary uric acid excretion at 10 mg/kg, po qd administered via oral gavage 1 hr post potassium oxonate-challenge for 7 consecutive days measured up to 24 hrs post last dose by phosphotungstic acid method. The format is functional, organism-based. Summed up: as §1

In assay [6] the test system is Mus musculus. Kind of assay: Antihyperuricemic activity in potassium oxonate-induced Kun Ming mouse model of hyperuricemia assessed as oxonate-induced hepatic XOD activity at 10 mg/ kg, po qd administered 1 hr post potassium oxonate-challenge for 7 consecutive days via oral gavage relative to oxonate-treated control. The format is functional.
Assay [7] in a line: Decrease in potassium oxonate-induced renal URAT1 expression in Kun Ming mouse model of hyperuricemia at 10 mg/ kg, po qd administered 1 hr post potassium oxonate-challenge for 7 consecutive days via oral gavage by Western blot method relative to oxonate-treated control. The format is functional, organism-based.
The subject of assay [8] is Mus musculus. Kind of assay: Antihyperuricemic activity in potassium oxonate-induced Kun Ming mouse model of hyperuricemia assessed as reduction in hepatic uric acid level at 10 mg/kg, po qd administered via oral gavage 1 hr post potassium oxonate-challenge for 7 consecutive days by phosphotungstic acid method. The format is functional, organism-based. Summed up: as §1

The test system of assay [9] is Mus musculus. Kind of assay: In vivo inhibition of potassium oxonate-induced hepatic XOD activity in Kun Ming mouse model of hyperuricemia at 10 mg/ kg, po qd administered 1 hr post potassium oxonate-challenge for 7 consecutive days via oral gavage relative to control. The format is functional.
In assay [10] the target is Xanthine dehydrogenase/oxidase (Homo sapiens, UniProt P47989). Kind of assay: Inhibition of xanthine oxidase (unknown origin) assessed as reduction in uric acid formation preincubated for 5 mins followed by addition of xanthine substrate measured every minute up to 8 mins.
Sequence of Xanthine dehydrogenase/oxidase (P47989 whole entry): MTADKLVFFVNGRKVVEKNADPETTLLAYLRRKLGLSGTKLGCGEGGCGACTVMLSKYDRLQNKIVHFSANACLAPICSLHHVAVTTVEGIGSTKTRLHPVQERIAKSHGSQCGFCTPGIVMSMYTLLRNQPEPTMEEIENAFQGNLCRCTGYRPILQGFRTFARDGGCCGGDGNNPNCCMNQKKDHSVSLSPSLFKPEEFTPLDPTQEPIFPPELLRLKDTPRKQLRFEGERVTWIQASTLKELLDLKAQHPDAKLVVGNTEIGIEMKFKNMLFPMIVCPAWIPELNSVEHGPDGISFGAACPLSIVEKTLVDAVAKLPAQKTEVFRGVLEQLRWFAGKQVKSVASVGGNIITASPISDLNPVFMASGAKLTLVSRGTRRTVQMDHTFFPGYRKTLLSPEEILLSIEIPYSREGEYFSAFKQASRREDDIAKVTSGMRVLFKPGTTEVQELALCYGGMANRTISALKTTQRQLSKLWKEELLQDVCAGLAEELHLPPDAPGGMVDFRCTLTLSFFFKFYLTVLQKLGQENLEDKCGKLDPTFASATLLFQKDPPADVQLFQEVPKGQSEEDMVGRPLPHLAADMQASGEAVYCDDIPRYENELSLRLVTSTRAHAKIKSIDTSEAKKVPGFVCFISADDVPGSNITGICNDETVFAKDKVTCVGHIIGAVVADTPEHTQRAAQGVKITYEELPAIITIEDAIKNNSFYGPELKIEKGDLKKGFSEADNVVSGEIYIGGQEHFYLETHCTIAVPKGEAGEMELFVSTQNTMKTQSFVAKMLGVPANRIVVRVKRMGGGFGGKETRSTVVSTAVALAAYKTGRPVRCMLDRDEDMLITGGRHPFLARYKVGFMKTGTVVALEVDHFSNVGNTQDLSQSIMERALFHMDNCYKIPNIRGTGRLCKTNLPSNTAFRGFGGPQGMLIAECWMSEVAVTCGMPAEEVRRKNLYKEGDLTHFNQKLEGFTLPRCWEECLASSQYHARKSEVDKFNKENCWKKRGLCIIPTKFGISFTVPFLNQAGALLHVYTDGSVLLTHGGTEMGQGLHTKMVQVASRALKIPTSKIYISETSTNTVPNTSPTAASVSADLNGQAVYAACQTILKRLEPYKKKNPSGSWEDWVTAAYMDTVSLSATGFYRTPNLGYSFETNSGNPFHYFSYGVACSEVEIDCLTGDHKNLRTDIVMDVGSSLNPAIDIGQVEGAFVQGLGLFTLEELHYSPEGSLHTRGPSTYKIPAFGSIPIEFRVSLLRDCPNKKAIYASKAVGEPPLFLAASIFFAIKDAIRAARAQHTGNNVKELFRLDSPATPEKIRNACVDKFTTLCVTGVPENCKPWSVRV

Take `CCc1oc2ccccc2c1C(=O)c1cc(Br)c(O)c(Br)c1` [BENZBROMARONE]: the inhibition in vivo at 10 mg/kg in [1] was 99.7%. Also, the figures for the Activity in assay [2] and in [6] were 37.58% and 11.3%, respectively. Further, in assay [3], the inhibition at 100 µM came out at 42.5%. Also, the outcome in [4], in assay [5], in assay [7] and in assay [8] was Active.
Consider `COc1cc(/C=C2\CCC/C(=C\c3cc(C(C)(C)C)c(O)c(C(C)(C)C)c3)C2=O)cc(OC)c1`, for which the inhibition in vivo at 10 mg/kg in assay [1] is 7.74%. The Activity in assay [2] amounted to 19.35%.
For the compound `COc1cc(/C=C2\CCC/C(=C\c3ccc(N(C)C)cc3)C2=O)cc(OC)c1`, the inhibition in vivo at 10 mg/kg in assay [1] was 20.1%. Also, the Activity in assay [2] was 10.74%.
Consider `Oc1ncnc2[nH]ncc12` [ALLOPURINOL], for which the inhibition in vivo at 10 mg/kg in assay [1] was 118 to 148%. Also, the Activity in assay [2] came to 88.6%; in assay [6], 43.4%. Further, the result in assay [4], in [5] and in assay [8] was Active. In addition, the inhibition result in assay [9] is “Active”.
As for `COc1cc(/C=C2\CCC/C(=C\c3cccc(Br)c3)C2=O)cc(OC)c1`, in assay [1], the inhibition in vivo at 10 mg/kg is 47.3%. The Activity in assay [2] came to 44.71%. The inhibition at 100 µM in assay [3] amounted to 20.7%. Further, in assay [10], the IC50 is 18.9 nM.

One may read the inhibition in vivo as the relative decrease from the control value, in per cent. Usually inhibition stands for the relative decrease from the control value, in per cent. In general, IC50 refers to the concentration that gives 50% inhibition.

Source of the values: ChEMBL document CHEMBL3868642, “Discovery of novel curcumin derivatives targeting xanthine oxidase and urate transporter 1 as anti-hyperuricemic agents” (Bioorg Med Chem, 2017).
